Data as given in ChEMBL document CHEMBL1156796, “Design, synthesis, and antihepatitis B virus activities of novel 2-pyridone derivatives” (J Med Chem, 2010).

Key:
[1] = system: Hepatitis B virus; assay: Antiviral activity against HBV infected in human HepG2(2.2.15) cells assessed as inhibition of HBsAg level after 9 days by ELISA; format: functional, organism-based; conditions: HepG2 2.2.15, 216 h
[2] = system: Hepatitis B virus; assay: Antiviral activity against HBV infected in human HepG2(2.2.15) cells assessed as inhibition of HBeAg level after 9 days by ELISA; format: functional, organism-based; conditions: HepG2 2.2.15, 216 h
[3] = system: Hepatitis B virus; assay: Antiviral activity against HBV infected in human HepG2(2.2.15) cells assessed as inhibition of HBV DNA replication after 9 days by PCR; format: functional, organism-based
[4] = Cytotoxicity against human HepG2(2.2.15) cells; format: cell-based
[5] = Selectivity index, ratio of CC50 for human HepG2(2.2.15) cells to IC50 for HBV infected in human HepG2(2.2.15) cells assessed as inhibition of HBsAg; format: functional
How it was run: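 MTT at 5 g/L added 4 h before lysis in 10% SDS/50% DMF, pH 7.2, with OD read at 570 nm. IC50: HBsAg in day-9 supernatants measured by ELISA. SI = CC50/IC50.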

[6] = Selectivity index, ratio of CC50 for human HepG2(2.2.15) cells to IC50 for HBV infected in human HepG2(2.2.15) cells assessed as inhibition of HBeAg; format: functional
[7] = Selectivity index, ratio of CC50 for human HepG2(2.2.15) cells to IC50 for HBV infected in human HepG2(2.2.15) cells assessed as inhibition of HBV DNA replication; format: functional
[8] = Hepatitis B virus, HepG2 2.2.15, 216 h, read-out: IC50

Row | Compound | IC50 [1] | IC50 [2] | IC50 [3, 8] | CC50 [4] | Ratio CC50/IC50 [5] | Ratio CC50/IC50 [6] | Ratio CC50/IC50 [7] | IC50 ([3]; hepg2 2.2.15)
1 | COc1ccc(/C(=N/Cc2ccccc2)c2ccc(=O)n(Cc3ccccc3)c2)c(O)c1 | 40 µM | 4.4 µM | 31.5 µM | 102 µM | 2.55 | 23.18 | 3.24 | 
2 | COc1ccc(C/N=C(\c2ccc(=O)n(Cc3ccc(OC)cc3)c2)c2ccc(OC)cc2O)cc1 | 36 µM | 2 µM | 1 µM | 32 µM | 0.89 | 16 | 32 | 
3 | C=CC/N=C(\c1ccc(=O)n(CC=C)c1)c1ccc(OC)cc1O | 98 µM | 40 µM | 12 µM | 20 µM | 0.2 | 0.5 | 1.67 | 
4 | COc1ccc(/C(=N/Cc2cccc(F)c2)c2ccc(=O)n(Cc3cccc(F)c3)c2)c(O)c1 | 13 µM | 0.5 µM | 2.1 µM | 8 µM | 0.62 | 16 | 3.81 | 
5 | COc1ccc(-n2cc(C(=O)c3ccc(OC)cc3O)ccc2=O)cc1 | > 114 µM | 222 µM | 5.2 µM | 346 µM |  | 1.56 | 66.54 | 
6 | C=CCn1cc(C(=O)c2ccc(OC)cc2O)ccc1=O | 276 µM | 58 µM | 101 µM | 232 µM | 0.84 | 4 | 2.3 | 
7 | CCOc1ccc(-n2cc(C(=O)c3ccc(OC)cc3O)ccc2=O)cc1 | > 110 µM | 55 µM | 0.206 µM | > 110 µM |  | >1.99 | >532 | 
8 | COc1ccc(C(=O)c2ccc(=O)n(C3CCCCC3)c2)c(O)c1 | 99 µM | 0.73 µM | 99.6 µM | 15 µM | 0.15 | 20.55 | 0.15 | 
9 | COc1ccc(/C(=N/C2CC2)c2ccc(=O)n(C3CC3)c2)c(O)c1 | 123 µM | 10 µM | > 462 µM | 164 µM | 1.33 | 16.4 | <0.35 | 
10 | COc1ccc(/C(=N/Cc2ccc(C)cc2)c2ccc(=O)n(Cc3ccc(C)cc3)c2)c(O)c1 | > 118 µM | > 118 µM | 21.7 µM | 20 µM | <0.17 | <0.17 | 0.92 | 
11 | CCCCn1cc(C(=O)c2ccc(OC)cc2O)ccc1=O | > 133 µM | > 133 µM | 28.6 µM | 67 µM | <0.5 | <0.5 | 2.34 | 
12 | COc1ccc(/C(=N/Cc2ccccc2F)c2ccc(=O)n(Cc3ccccc3F)c2)c(O)c1 | 72 µM | 30 µM | 92.6 µM | 51 µM | 0.71 | 1.7 | 0.55 | 
13 | COc1ccc(C(=O)c2ccc(=O)n(-c3cc(C)ccc3C)c2)c(O)c1 | 13 µM | 38 µM | 0.5 µM | 0.5 µM | 0.04 | 0.01 | 1 | 
14 | COc1ccc(C(=O)c2ccc(=O)n(-c3cccc(C)c3)c2)c(O)c1 | 29 µM | 0.3 µM | 0.8 µM | 159 µM | 5.48 | 530 | 198.75 | 
15 | COc1ccc(/C(=N/Cc2ccc(F)c(F)c2)c2ccc(=O)n(Cc3ccc(F)c(F)c3)c2)c(O)c1 | 496 µM | > 403 µM | 97.5 µM | 201 µM | 0.41 | <0.5 | 2.07 | 
16 | Nc1ncnc2c1ncn2CCOCP(=O)(O)O [ADEFOVIR] | 305 µM | 286 µM | 0.517 µM | 540 µM | 1.77 | 1.89 | 1044.5 | 
17 | COc1ccc(C(=O)c2ccc(=O)n(-c3ccc(F)cc3)c2)c(O)c1 | > 118 µM | > 118 µM | 98.3 µM | > 118 µM |  |  | >1.2 | 
18 | COc1ccc(C(=O)c2ccc(=O)n(C(C)C)c2)c(O)c1 | 846 µM | > 846 µM | 170 µM | 696 µM | 0.82 | <0.82 | 4.09 | 
19 | COc1ccc(C(=O)c2ccc(=O)n(-c3ccccc3)c2)c(O)c1 | 176 µM | 76 µM | 20 µM | 179 µM | 1.02 | 2.36 | 8.95 | 
20 | COc1ccc(/C(=N/Cc2ccc(F)cc2)c2ccc(=O)n(Cc3ccc(F)cc3)c2)c(O)c1 | > 86.9 µM | > 86.9 µM | 64.5 µM | 10 µM | <0.12 | <0.12 | 0.15 | 
21 | CCC/N=C(\c1ccc(=O)n(CCC)c1)c1ccc(OC)cc1O | > 122 µM | > 122 µM | 33.8 µM | 120 µM | <1 | <1 | 3.55 | 
22 | COc1ccc(C(=O)c2ccc(=O)n(-c3ccc(Cl)cc3)c2)c(O)c1 | 61 µM | 1.6 µM | 6.2 µM | 164 µM | 2.69 | 102.5 | 26.45 | 
23 | CCCn1cc(C(=O)c2ccc(OC)cc2O)ccc1=O | > 139 µM | 46.3 µM | 33.3 µM | 131 µM |  | 2.83 | 3.93 | 
24 | COc1ccc(C(=O)c2ccc(=O)n(-c3ccccc3OC)c2)c(O)c1 | > 114 µM | 49 µM | 76 µM | > 114 µM |  | >2.3 | >1.5 | 
25 | COc1ccc(/C(=N/C(C)C)c2ccc(=O)n(C(C)C)c2)c(O)c1 | > 122 µM | 54 µM | > 122 µM | > 122 µM |  | >2.26 |  | 
26 | COc1ccc(C(=O)c2ccc(=O)n(-c3ccc([N+](=O)[O-])cc3)c2)c(O)c1 | > 109 µM | > 109 µM |  | 177 µM | <1.07 | <1.07 |  | Not Active
27 | COc1ccc(C(=O)c2ccc(=O)n(-c3ccc(C)cc3)c2)c(O)c1 | > 119 µM | 2 µM | 5 µM | > 119 µM |  | >59.7 | >23.9 | 
